Assay outcomes: PubChem, Broad Institute
The list is not random: actives were taken first. Their share in the collection is about 2.3%.
PAX8 inh HTS – lowers PAX8-driven luciferase in RMG-I cells; RMG-I TPO-luciferase reporter, SteadyGlo, 24 h; inhibition, % at 12.6 µM; 1.2% of 360,000 active; AID 652154;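 active means mean replicate inhibition at least 60% with every replicate also reaching 60%; inconclusive means only one of the two criteria is met; inactive means mean below 60% and not all replicates reaching 60%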;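 further: luciferase light reporting Pax8 driven TPO promoter activity; plate controls were median of neutral control wells for no effect and mitoxantrone controls for full effect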
FN deposition inh – fibronectin deposition inhibition; AH1F fibroblasts, Alexa488-fibronectin deposition fluorescence, overnight; inhibition, % at 12.6 µM; 0.086% of 350,000 active;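 active means mean inhibition across replicates of 30% or more, regardless of how many single replicates reach that level; inconclusive means mean under 30% yet at least half of replicates reach 30%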;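 further: positive control wells lacked labelled fibronectin entirely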
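Material: AH1F fibroblasts assembling fluorescent fibronectin matrix; amount: 10000 AH1F cells/well; medium: DMEM, 2% serum; reagent: Alexa488-fibronectin, 24 nM final in well; dosing: single compound dose, delivered by pin transfer; incubation: 1 h adhesion, overnight exposure; detection: fluorescence after three HBSS washes, excitation 485 nm, emission 525 nm; measure: fibronectin deposition inhibition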
PGC1a acetyl inh – modulators of PGC1a acetylation; U2OS PGC1a acetylation, AlphaScreen anti-acetyl-lysine; with virally co-expressed GCN5 acetyltransferase; inhibition, % at 15.6 µM; 0.17% of 350,000 active; AID 651687;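 active means every replicate shows inhibition of at least 40%; inconclusive means mean inhibition at least 40% but some replicate below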;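 further: 0% = neutral control wells and 100% = positive control wells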
F508del corr – CFTR F508del correction in bronchial cells; CFBE cells, YFP halide quenching; stimulated with forskolin plus potentiator P3; % fluorescence drop versus neutral controls; activity (quench increase), % at 7.58 µM; 0.36% of 350,000 active; AID 720511;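 active means mean added fluorescence quench of at least 8% versus neutral control, with both replicates also reaching 8%; inconclusive means only one of the mean or replicate conditions met; inactive means mean below 8% and not both replicates reaching 8%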;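 further: cells transiently co-express mutant CFTR-F508del with the halide-sensitive YFP; corrector assay measuring rescue of mutant channel to the surface after 24 h compound exposure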
EWS-Fli block – inhibitors of EWS/Fli oncoprotein transcriptional activity; A673 NR0B1-luciferase reporter, viability-normalised; inhibition, % at 12.6 µM; 0.67% of 350,000 active;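 active means mean inhibition of at least 50% after viability correction, with every replicate also passing that limit; inconclusive means mean reaches 50% but only one of two replicates passes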;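 further: firefly luciferase signal divided by Alamar Blue viability fluorescence both relative to DMSO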
HIV Env fusion – inhibitors of HIV Env-mediated cell fusion | HeLa-JRFL Env/CEM21 cell fusion, luciferase | inhibition, % at 12.3 µM | 1.1% of 360,000 active | AID 651610;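 active means mean replicate inhibition score of at least 50 and every replicate individually at or above 50; inconclusive means only one of the two criteria met; inactive means mean below 50 and not all replicates reaching 50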;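 further: 0% = plate neutral controls and 100% = maraviroc near 300 nM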
* = called active by the depositor; ! = a repeat was not active; [ ] = remark or other dose.

How did CCn1c2ccccc2c2cc(Nc3cc(C)nc4ncnn34)ccc21 do in these assays?
PAX8 inh HTS: 96*; FN deposition inh: -17; PGC1a acetyl inh: -19; F508del corr: 0; EWS-Fli block: 64*; HIV Env fusion: -64

How did C/C(=N\Nc1ccc2nncn2n1)c1ccco1 do in these assays?
PAX8 inh HTS: 9; FN deposition inh: -5; F508del corr: 2; EWS-Fli block: -7; HIV Env fusion: -12

Results for CC(C(=O)NC1CCCC1)N1CCN(S(=O)(=O)c2ccc(C(C)(C)C)cc2)CC1 (stereo unspecified) ?
PAX8 inh HTS: 15; FN deposition inh: -1; PGC1a acetyl inh: 6; F508del corr: 13*; EWS-Fli block: 5; HIV Env fusion: -9

How did Nc1ccc2c(c1)C(=O)C(=O)c1ccccc1-2 do in these assays?
PGC1a acetyl inh: 107*

What do the screens show for `Cc1ccc(S(=O)(=O)Nc2ccc3c(c2)C(=O)N([C@H](C)CO)C[C@@H](C)[C@H](CN(C)S(=O)(=O)c2ccc(F)cc2)O3)cc1`?
PGC1a acetyl inh: -16; F508del corr: -2; EWS-Fli block: -5; HIV Env fusion: 60*[16.7 µM]

How did CC(C)C[C@@H](CN1CCCC1CN1C(=S)NC[C@@H]1Cc1ccc(O)cc1)N1C[C@H](Cc2ccccc2)N(CC2CCCCCC2)C1=S (stereo partly specified) do in these assays?
PAX8 inh HTS: 17; PGC1a acetyl inh: 7; F508del corr: 4; EWS-Fli block: 18; HIV Env fusion: inconclusive

How did CCOc1cc(-c2c(C#N)c(=O)[nH]c3c2c(C)nn3-c2ccc(F)cc2)ccc1O do in these assays?
FN deposition inh: 1; HIV Env fusion: 57*

Results for C[C@@H]1CN([C@H](C)CO)C(=O)c2cc(NS(=O)(=O)c3ccc(Cl)cc3)ccc2O[C@@H](C)CCCCO[C@H]1CN(C)Cc1ccc2c(c1)OCO2 ?
PAX8 inh HTS: 90*!; FN deposition inh: -5; PGC1a acetyl inh: -2; F508del corr: -1; EWS-Fli block: 14; HIV Env fusion: -11[16.7 µM]

Results for C[C@@H]1CN([C@H](C)CO)C(=O)c2cc(NC(=O)NC3CCCCC3)ccc2O[C@@H](C)CCCCO[C@H]1CN(C)C(=O)NC1CCCCC1 ?
PAX8 inh HTS: 16; FN deposition inh: 0; PGC1a acetyl inh: 2; F508del corr: -2; EWS-Fli block: 16; HIV Env fusion: 13[16.7 µM]

How did Cc1ccc(S(=O)(=O)N2CCCCCC2)cc1C(=O)NCc1ccccn1 do in these assays?
PAX8 inh HTS: -9; FN deposition inh: 1; F508del corr: -1; EWS-Fli block: 9; HIV Env fusion: 2

Results for O=C1C=C(NCc2ccc(Cl)c(Cl)c2)CC1 ?
PGC1a acetyl inh: -14

Results for CN1C[C@@H]2[C@H](c3ccccc31)[C@H](CO)N2C(=O)c1ccccn1 ?
PAX8 inh HTS: -75; PGC1a acetyl inh: 6; F508del corr: -1; EWS-Fli block: -53

What do the screens show for `C[C@@H]1CN([C@@H](C)CO)C(=O)Cc2cc(NS(C)(=O)=O)ccc2O[C@H]1CN(C)CC1CC1`?
PAX8 inh HTS: 5; PGC1a acetyl inh: -7; F508del corr: 2; EWS-Fli block: 0; HIV Env fusion: 2[16.7 µM]

How did Cc1cc2c(c(C)c1CCO[C@@H]1O[C@H](CO)[C@@H](O)[C@H](O)[C@H]1O)C(=O)[C@@H](C)[C@@H]2O do in these assays?
PAX8 inh HTS: 86*; FN deposition inh: 3; PGC1a acetyl inh: 4; F508del corr: 3; EWS-Fli block: -15; HIV Env fusion: -469

Results for Clc1ccc(-c2nc3c4ccccc4ccn3c2Cc2ccsc2)cc1 ?
PAX8 inh HTS: 16; FN deposition inh: -3; F508del corr: 1; EWS-Fli block: -3; HIV Env fusion: 65*

What do the screens show for `NC1C=CC=C(C(=O)O)C1` (stereo unspecified)?
PAX8 inh HTS: -1; FN deposition inh: 0; F508del corr: -3; EWS-Fli block: -8; HIV Env fusion: 3

How did CCCN1[C@@H]2c3ccc(C4=CCCC4)c(=O)n3C[C@@H]2[C@@H](CO)[C@@H]1C(=O)NCC do in these assays?
F508del corr: 0; EWS-Fli block: 5

Results for C[C@H]1CCCCO[C@H](CN(C)C(=O)Nc2ccc(C(F)(F)F)cc2)[C@@H](C)CN([C@@H](C)CO)C(=O)c2cc(NS(=O)(=O)c3ccc(Cl)cc3)ccc2O1 ?
PAX8 inh HTS: 91*; PGC1a acetyl inh: 11; F508del corr: -3; EWS-Fli block: 13; HIV Env fusion: 48[16.7 µM]
